# Measured values: ChEMBL document CHEMBL4715833, “Design, synthesis, in-vitro, in-vivo and in-silico studies of pyrrolidine-2,5-dione derivatives as multitarget anti-inflammatory agents” (Eur J Med Chem, 2020)
# Structures can show the parent of a compound that is named as a salt.
# Key:
# [1] = biological target: T1, Polyunsaturated fatty acid 5-lipoxygenase (Homo sapiens, UniProt P09917); assay: Inhibition of recombinant human 5LOX expressed in baculovirus infected Sf insect cells using linoleic acid as substrate preincubated for 5 mins followed by substrate addition
# T1 sequence (P09917 whole entry): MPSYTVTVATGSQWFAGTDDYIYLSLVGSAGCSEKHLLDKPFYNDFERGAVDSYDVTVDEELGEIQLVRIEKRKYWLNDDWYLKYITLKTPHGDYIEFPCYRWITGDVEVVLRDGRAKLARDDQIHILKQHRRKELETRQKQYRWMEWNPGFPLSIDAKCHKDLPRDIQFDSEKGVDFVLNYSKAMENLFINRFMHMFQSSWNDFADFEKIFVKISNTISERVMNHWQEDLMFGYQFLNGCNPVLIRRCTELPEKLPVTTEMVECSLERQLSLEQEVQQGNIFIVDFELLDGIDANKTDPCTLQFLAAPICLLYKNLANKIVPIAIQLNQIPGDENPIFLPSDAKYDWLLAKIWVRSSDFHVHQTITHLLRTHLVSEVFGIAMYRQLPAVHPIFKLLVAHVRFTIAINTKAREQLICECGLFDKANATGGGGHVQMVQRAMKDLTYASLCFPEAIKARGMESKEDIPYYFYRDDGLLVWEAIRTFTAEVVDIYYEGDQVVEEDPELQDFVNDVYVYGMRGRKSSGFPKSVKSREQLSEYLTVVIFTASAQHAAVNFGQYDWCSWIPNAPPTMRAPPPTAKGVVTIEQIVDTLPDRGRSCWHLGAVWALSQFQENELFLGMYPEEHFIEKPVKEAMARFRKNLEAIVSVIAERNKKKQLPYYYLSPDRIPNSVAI
# [2] = biological target: T2, Prostaglandin G/H synthase 1 (Ovis aries, UniProt P05979); assay: Inhibition of sheep COX1 using arachidonic acid as substrate preincubated for 5 mins followed by substrate addition and measured after 5 mins by UV-visible spectrophotometric method
# T2 sequence (P05979 whole entry): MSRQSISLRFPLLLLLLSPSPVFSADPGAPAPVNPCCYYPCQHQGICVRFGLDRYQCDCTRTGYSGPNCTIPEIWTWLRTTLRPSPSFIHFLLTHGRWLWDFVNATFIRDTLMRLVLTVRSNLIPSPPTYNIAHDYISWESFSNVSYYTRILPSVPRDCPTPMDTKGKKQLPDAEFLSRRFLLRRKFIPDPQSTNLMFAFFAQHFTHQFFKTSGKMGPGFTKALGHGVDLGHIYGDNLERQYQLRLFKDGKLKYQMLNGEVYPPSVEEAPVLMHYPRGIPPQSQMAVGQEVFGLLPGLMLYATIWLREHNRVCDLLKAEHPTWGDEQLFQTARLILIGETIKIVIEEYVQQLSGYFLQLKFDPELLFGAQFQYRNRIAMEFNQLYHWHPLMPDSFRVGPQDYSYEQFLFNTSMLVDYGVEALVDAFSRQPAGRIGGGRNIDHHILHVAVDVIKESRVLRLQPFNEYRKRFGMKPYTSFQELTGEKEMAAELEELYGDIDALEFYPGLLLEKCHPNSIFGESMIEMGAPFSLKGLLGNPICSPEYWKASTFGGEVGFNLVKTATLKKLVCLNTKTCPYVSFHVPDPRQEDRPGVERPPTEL
# In short: (§1)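 Enzymes activated for 5 min on ice with cofactor solution of 0.9 mM glutathione, hematin and 0.24 mM TMPD in 0.1 M Tris-HCl pH 8.0; COX-2 at 300 units/ml. Reaction started with 30 mM arachidonic acid stock, run 5 min, absorbance read at 570 nm. IC50 taken from inhibition-vs-concentration plots as means of three determinations. SI = IC50(COX-1)/IC50(COX-2).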
# [3] = Inhibition of trypsin (unknown origin) using casein as substrate preincubated for 5 mins followed by substrate addition and measured after 20 mins; design: species or system Homo sapiens
# In short: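 Trypsin 0.06 mg/ml in 20 mM Tris-HCl pH 7.4 with compound at 31.25–1000 µg/ml, 5 min at 37 °C. 0.8% (w/v) casein added, 20 min further, stopped with 70% perchloric acid. After centrifugation, supernatant absorbance read at 217 nm against buffer blank. % inhibition against control; IC50 from plot; three runs.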
# Homo sapiens = organism: Homo sapiens; assay: Selectivity index, ratio of IC50 for sheep COX1 to IC50 for recombinant human COX2 expressed in baculovirus infected Sf21 cells; in short: as §1
# Mus musculus [4] = assay: Antiinflammatory activity in PGE2-induced paw edema in Balb/c mouse assessed as inhibition of paw edema at 50 mg/kg, ip administered 1 hr prior to PGE2 challenge and measured up to 5 hrs relative to control; assay type: functional; settings: time 2-6 hrs
# In short: (§2)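 BALB/c mice of either sex (30–35 g), 8 per group, dosed i.p. with 10% DMSO, reference drug or compound (100 mg/kg). After 1 h, subplantar irritant: PGE2 0.01 µg/ml, bradykinin 20 µg/ml, histamine 0.1 ml of 1 mg/ml, or leukotriene 10 µg/ml.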
# [5] = Antiinflammatory activity assessed as inhibition of heat-induced albumin denaturation preincubated for 20 mins followed by heating at 51 degC and measured after 3 mins by UV-vis spectrophotometric method
# Mus musculus [6] = assay: Antiinflammatory activity in histamine-induced paw edema in Balb/c mouse assessed as inhibition of paw edema at 1 mg/kg, ip administered 1 hr prior to histamine challenge and measured after 1 hr relative to control; assay type: functional; settings: time 2 hrs; in short: as §2
# Mus musculus [7] = assay: Antiinflammatory activity against carrageenan-induced paw edema in Swiss mouse assessed as inhibition of paw edema at 100 mg/kg administered 30 mins prior to carrageenan challenge and measured after 5 hrs by […]-method (reference value: 7.31 +/- 3.204%); assay type: functional; settings: time 5.5 hrs
# Mus musculus [8] = assay: Antiinflammatory activity in leukotriene-induced paw edema in Balb/c mouse assessed as inhibition of paw edema at 25 mg/kg, ip administered 1 hr prior to leukotriene challenge and measured after 3 hrs relative to control; assay type: functional; in short: as §2
# Mus musculus [9] = assay: Antiinflammatory activity against carrageenan-induced paw edema in Swiss mouse assessed as inhibition of paw edema at 100 mg/kg administered 30 mins prior to carrageenan challenge and measured after 1 hr by […]-method (reference value: 7.66 +/- 3.753%); assay type: functional; settings: 1.5 h, time 90 min
# Mus musculus [10] = assay: Antiinflammatory activity against carrageenan-induced paw edema in Swiss mouse assessed as inhibition of paw edema at 100 mg/kg administered 30 mins prior to carrageenan challenge and measured after 3 hrs by […]-method (reference value: 11.41 +/- 3.069%); assay type: functional; settings: time 3.5 hrs
# Mus musculus [11] = assay: Antiinflammatory activity against carrageenan-induced paw edema in Swiss mouse assessed as inhibition of paw edema at 100 mg/kg administered 30 mins prior to carrageenan challenge and measured after 2 hrs by […]-method (reference value: 7.39 +/- 2.475%); assay type: functional; settings: time 2.5 hrs
# Mus musculus [12] = assay: Antiinflammatory activity against carrageenan-induced paw edema in Swiss mouse assessed as inhibition of paw edema at 100 mg/kg administered 30 mins prior to carrageenan challenge and measured after 4 hrs by […]-method (reference value: 14.46 +/- 1.568%); assay type: functional; settings: time 4.5 hrs
SMILES,IC50 [1],IC50 [2],IC50 [3],Ratio IC50 (Homo sapiens),other results
O=C1CCCCCC1C1CC(=O)N(c2ccccc2)C1=O (centres undefined),18.4 µM,65.6 µM,63.1 µM,1.66,
O=C1CCCCC1C1CC(=O)N(c2ccccc2)C1=O (centres undefined),78.3 µM,65.6 µM,66.3 µM,1.45,
NS(=O)(=O)c1ccc(N2C(=O)CC(CC(=O)c3ccc(Cl)cc3)C2=O)cc1 (centres undefined),12.6 µM,68.8 µM,21.5 µM,10.9,
CC(=O)CC1CC(=O)N(c2ccccc2)C1=O (centres undefined),62.4 µM,33.3 µM,151 µM,0.52,
CC1CCC(=O)C(C2CC(=O)N(Cc3ccccc3)C2=O)C1 (centres undefined),56.2 µM,51.5 µM,63.5 µM,2.35,
O=C(O)Cc1ccccc1Nc1c(Cl)cccc1Cl [DICLOFENAC],,,42.7 µM,,
Cc1ccc(-c2cc(C(F)(F)F)nn2-c2ccc(S(N)(=O)=O)cc2)cc1 [CELECOXIB],,,,,inhibition in vivo at 50 mg/kg (Mus musculus [4]): 65.9%
COc1ccc(C(=O)CC2CC(=O)N(c3ccc(S(N)(=O)=O)cc3)C2=O)cc1 (centres undefined),4.74 µM,39.2 µM,14.9 µM,18.7,IC50 [5]: 24.9 µM
CN(C)CCC(c1ccc(Cl)cc1)c1ccccn1 (centres undefined) [CHLORPHENIRAMINE MALEATE],,,,,inhibition in vivo at 1 mg/kg (Mus musculus [6]): 71.8%
CC1CCC(=O)C(C2CC(=O)N(c3ccccc3)C2=O)C1 (centres undefined),69.2 µM,53 µM,77.1 µM,0.93,
NS(=O)(=O)c1ccc(N2C(=O)CC(CC(=O)c3ccccn3)C2=O)cc1 (centres undefined),0.81 µM,43.7 µM,13.4 µM,4.88,
NS(=O)(=O)c1ccc(N2C(=O)CC(C3CCCCC3=O)C2=O)cc1 (centres undefined),21.3 µM,43.4 µM,,2.04,
O=C1CCCCC1C1CC(=O)N(c2ccc(Br)cc2)C1=O (centres undefined),130 µM,186 µM,99.9 µM,1.64,
NS(=O)(=O)c1ccc(N2C(=O)CC(CC(=O)c3ccccc3)C2=O)cc1 (centres undefined),5.29 µM,48.7 µM,45.6 µM,11.5,
NS(=O)(=O)c1ccc(N2C(=O)CC(C3CCCCCC3=O)C2=O)cc1 (centres undefined),16.1 µM,49.1 µM,,2.36,
CC(=O)Oc1ccccc1C(=O)O [ASPIRIN],,,,,inhibition in vivo at 100 mg/kg (Mus musculus [7]): 57.6%; inhibition in vivo at 25 mg/kg (Mus musculus [8]): 77.4%; inhibition in vivo at 100 mg/kg (Mus musculus [9]): 47.5%; inhibition in vivo at 100 mg/kg (Mus musculus [10]): 53.3%; inhibition in vivo at 100 mg/kg (Mus musculus [11]): 54.6%; inhibition in vivo at 100 mg/kg (Mus musculus [12]): 56.9%
O=C1CCCC1C1CC(=O)N(c2ccccc2)C1=O (centres undefined),98.5 µM,30.3 µM,85.5 µM,0.58,IC50 [5]: 97.2 µM
O=C1CCOCC1C1CC(=O)N(c2ccccc2)C1=O (centres undefined),26.8 µM,48.9 µM,117 µM,0.86,
CC(=O)C(C)(C)C1CC(=O)N(c2ccccc2)C1=O (centres undefined),53.4 µM,39.3 µM,88.7 µM,0.73,
